20 molecules from ChEMBL document CHEMBL3407373, “Design, synthesis and evaluation of a novel class of glucosamine mimetic peptides containing 1,3-dioxane” (2015) can be followed below.

Where a name gives a salt, the structure may show the parent alone.

The test system of one experiment is Mus musculus. Briefly: Antiinflammatory activity against ICR mouse ear edema model assessed as inhibition of xylene-induced edema at 0.1 umol/kg, po administered 30 mins prior to xylene challenge measured after 2 hrs relative to vehicle-treated control. The format is functional. Put shortly: (§1)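 Male ICR mice (18-20 g), 12/12 h light/dark, free food and water, acclimated 1 day; groups of twelve. Test agents were given by oral gavage as suspensions in 0.5% CMC, with CMC alone as vehicle control, 30 min before xylene was applied to both surfaces of the right ear; the left ear served as control. At 2 h, mice were decapitated and 8.0 mm ear biopsies were punched and weighed; edema = right minus left weight.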
As to `CC[C@H](C)[C@H](NCCC1OCC(C)(C)CO1)C(=O)N[C@H]1C(O)O[C@H](CO)[C@@H](O)[C@@H]1O` (some centres not stated), the inhibition in vivo at 0.1 µmol/kg is 44.3%.

For a further experiment, the system named is Mus musculus. Briefly: Antiinflammatory activity against ICR mouse ear edema model assessed as inhibition of xylene-induced edema at 10 umol/kg, po administered 30 mins prior to xylene challenge measured after 2 hrs relative to vehicle-treated control. The format is functional. Put shortly: as §1
Turning to `CC[C@H](C)[C@H](NCCC1OCC(C)(C)CO1)C(=O)N[C@H]1[C@@H](OCc2ccccc2)O[C@H](COCc2ccccc2)[C@@H](OCc2ccccc2)[C@@H]1OCc1ccccc1`, the inhibition in vivo at 10 µmol/kg came to 81.6%.

Take `CC1(C)COC(CCN[C@@H](Cc2ccccc2)C(=O)N[C@H]2[C@@H](OCc3ccccc3)O[C@H](COCc3ccccc3)[C@@H](OCc3ccccc3)[C@@H]2OCc2ccccc2)OC1`: the inhibition in vivo at 10 µmol/kg was determined as 87.1%. On to `CC(C)[C@H](NCCC1OCC(C)(C)CO1)C(=O)N[C@H]1[C@@H](OCc2ccccc2)O[C@H](COCc2ccccc2)[C@@H](OCc2ccccc2)[C@@H]1OCc1ccccc1`, for which the inhibition in vivo at 10 µmol/kg came to 86.2%. Consider `C[C@H](NCCC1OCC(C)(C)CO1)C(=O)N[C@H]1[C@@H](OCc2ccccc2)O[C@H](COCc2ccccc2)[C@@H](OCc2ccccc2)[C@@H]1OCc1ccccc1`, for which the inhibition in vivo at 10 µmol/kg turned out to be 90.3%. The same measure, in the same setting: next, `CC1(C)COC(CCN[C@@H](Cc2c[nH]c3ccccc23)C(=O)N[C@H]2[C@@H](OCc3ccccc3)O[C@H](COCc3ccccc3)[C@@H](OCc3ccccc3)[C@@H]2OCc2ccccc2)OC1`: 80.1%. Regarding `CC(C)C[C@H](NCCC1OCC(C)(C)CO1)C(=O)N[C@H]1[C@@H](OCc2ccccc2)O[C@H](COCc2ccccc2)[C@@H](OCc2ccccc2)[C@@H]1OCc1ccccc1`, the inhibition in vivo at 10 µmol/kg is 76.7%. On the same count and under the same terms, next, `CC[C@H](C)[C@H](NCCC1OCC(C)(C)CO1)C(=O)N[C@H]1[C@@H](OC(C)=O)O[C@H](COC(C)=O)[C@@H](OC(C)=O)[C@@H]1OC(C)=O`: 79.8%.

As for `CC(=O)OC[C@H]1O[C@H](OC(C)=O)[C@H](NC(=O)[C@H](Cc2ccccc2)NCCC2OCC(C)(C)CO2)[C@@H](OC(C)=O)[C@@H]1OC(C)=O`, the inhibition in vivo at 10 µmol/kg turned out to be 86.8%. Take `CC(=O)OC[C@H]1O[C@H](OC(C)=O)[C@H](NC(=O)[C@@H](NCCC2OCC(C)(C)CO2)C(C)C)[C@@H](OC(C)=O)[C@@H]1OC(C)=O`: the inhibition in vivo at 10 µmol/kg came to 70.6%. Still for that read-out and setting: next, `CC(=O)OC[C@H]1O[C@H](OC(C)=O)[C@H](NC(=O)[C@H](C)NCCC2OCC(C)(C)CO2)[C@@H](OC(C)=O)[C@@H]1OC(C)=O`: 84.2%; `CC(=O)OC[C@H]1O[C@H](OC(C)=O)[C@H](NC(=O)[C@H](Cc2c[nH]c3ccccc23)NCCC2OCC(C)(C)CO2)[C@@H](OC(C)=O)[C@@H]1OC(C)=O`: 80.7%; `CC(=O)OC[C@H]1O[C@H](OC(C)=O)[C@H](NC(=O)[C@H](CC(C)C)NCCC2OCC(C)(C)CO2)[C@@H](OC(C)=O)[C@@H]1OC(C)=O`: 86.6%. The same measure, in the same setting: next, `CC[C@H](C)[C@H](NCCC1OCC(C)(C)CO1)C(=O)N[C@H]1C(O)O[C@H](CO)[C@@H](O)[C@@H]1O` (some centres not stated): 88.7%; `CC1(C)COC(CCN[C@@H](Cc2ccccc2)C(=O)N[C@H]2C(O)O[C@H](CO)[C@@H](O)[C@@H]2O)OC1` (some centres not stated): 81.9%; `CC(C)[C@H](NCCC1OCC(C)(C)CO1)C(=O)N[C@H]1C(O)O[C@H](CO)[C@@H](O)[C@@H]1O` (some centres not stated): 85.1%.

Consider `C[C@H](NCCC1OCC(C)(C)CO1)C(=O)N[C@H]1C(O)O[C@H](CO)[C@@H](O)[C@@H]1O` (some centres not stated), for which the inhibition in vivo at 10 µmol/kg is 86.8%. On the same count and under the same terms, the result for `CC1(C)COC(CCN[C@@H](Cc2c[nH]c3ccccc23)C(=O)N[C@H]2C(O)O[C@H](CO)[C@@H](O)[C@@H]2O)OC1` (some centres not stated) reads 80.3%. Turning to `CC(C)C[C@H](NCCC1OCC(C)(C)CO1)C(=O)N[C@H]1C(O)O[C@H](CO)[C@@H](O)[C@@H]1O` (some centres not stated), the inhibition in vivo at 10 µmol/kg worked out at 81.8%.

For the molecule `N[C@H]1C(O)O[C@H](CO)[C@@H](O)[C@@H]1O` (some centres not stated) [GLUCOSAMINE HYDROCHLORIDE], the inhibition in vivo at 10 µmol/kg turned out to be 64.3%.

The next experiment deals with Mus musculus. Briefly: Antiinflammatory activity against ICR mouse ear edema model assessed as inhibition of xylene-induced edema at 1 umol/kg, po administered 30 mins prior to xylene challenge measured after 2 hrs relative to vehicle-treated control. The format is functional. In a few lines:
as §1
For the molecule `CC[C@H](C)[C@H](NCCC1OCC(C)(C)CO1)C(=O)N[C@H]1C(O)O[C@H](CO)[C@@H](O)[C@@H]1O` (some centres not stated), the inhibition in vivo at 1 µmol/kg amounted to 70.8%.

The next experiment deals with Mus musculus. Briefly: Antiinflammatory activity against ICR mouse ear edema model assessed as inhibition of xylene-induced edema at 100 mg/kg, po administered 30 mins prior to xylene challenge measured after 2 hrs relative to vehicle-treated control. The format is functional. Put shortly: as §1
As to `CC(=O)Oc1ccccc1C(=O)O` [ASPIRIN], the inhibition in vivo at 100 mg/kg is 89.5%.
